The values that follow come from paper PMC10512781 (Journal of medicinal chemistry, 2022).

As usually defined, the IC50 is the point on the concentration scale where inhibition reaches its midpoint.

Entries after “also recorded” stand apart in the source; their conditions may differ. Like-named read-outs stand apart in the source and are kept apart here. Bounds are passed on as bounds.

In series [1] the test system is human pancreatic cancer cell lines. To be noted: at 300 μM; cited from earlier work.
Series [2] deals with CHO cells. As to conditions: at 1 mM; cited from earlier work.
The subject of series [3] is c-Myc mRNA in L3.6pl cells. Kind of series: qRT-PCR, c-Myc mRNA. As to conditions: 24 h, qRT-PCR vs matched vehicle control. Format: cell-based, human. A digest of the protocol:
(§1)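 For qRT-PCR, L3.6pl cells (400,000) in RPMI 1640 with 10% FBS and 1% antibiotic–antimycotic were seeded in 6-well dishes and held overnight at 37 °C, 5% CO2. Next day they were treated with test compound or DMSO vehicle at 37 °C, then mRNA was measured by quantitative real-time PCR.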

Series [4] deals with p21 mRNA in L3.6pl cells. The experiment in a line: qRT-PCR, p21 mRNA. Format: cell-based, human. As to conditions: 24 h, qRT-PCR vs matched vehicle control. In a few lines:
as §1

In series [5] the target is T1, FUBP1 binding to the FUSE c-myc promoter region in L3.6pl cells (Homo sapiens, UniProt Q96AE4).
T1 sequence (Q96AE4 1-644): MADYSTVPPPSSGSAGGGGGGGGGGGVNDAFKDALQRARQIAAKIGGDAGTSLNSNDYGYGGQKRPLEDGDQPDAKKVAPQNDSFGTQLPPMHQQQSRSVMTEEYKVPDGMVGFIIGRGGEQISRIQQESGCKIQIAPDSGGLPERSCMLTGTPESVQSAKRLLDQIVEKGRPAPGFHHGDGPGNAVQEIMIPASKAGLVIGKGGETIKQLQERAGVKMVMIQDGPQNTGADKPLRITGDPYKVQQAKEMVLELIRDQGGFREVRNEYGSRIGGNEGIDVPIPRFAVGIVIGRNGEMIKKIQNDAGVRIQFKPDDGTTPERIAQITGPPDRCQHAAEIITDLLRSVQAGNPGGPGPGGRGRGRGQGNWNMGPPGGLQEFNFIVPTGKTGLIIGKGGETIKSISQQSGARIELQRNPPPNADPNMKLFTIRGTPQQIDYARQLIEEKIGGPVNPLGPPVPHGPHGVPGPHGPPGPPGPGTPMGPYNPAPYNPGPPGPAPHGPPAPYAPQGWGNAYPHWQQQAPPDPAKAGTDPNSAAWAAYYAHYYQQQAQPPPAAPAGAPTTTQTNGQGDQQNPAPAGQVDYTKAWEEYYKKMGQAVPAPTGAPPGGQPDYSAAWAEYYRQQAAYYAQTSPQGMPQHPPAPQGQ
The experiment in a line: Chromatin immunoprecipitation. It counts as cell-based. To be noted: 60 μM, 24 h, vs untreated. A digest of the protocol:
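L3.6pl cells seeded at 300,000 cells/mL in RPMI 1640 with 10% FBS and 1% antibiotic–antimycotic, then held overnight at 37 °C, 5% CO2. Treated 24 h with test compound (60 μM) or 0.6% DMSO, then fixed in 1% formalin for 10 min. Sonicated chromatin (20–25 μg) was precleared and immunoprecipitated overnight at 4 °C with FUBP1 antibody, with H4Ac and rabbit IgG controls. Samples were de-crosslinked overnight at 65 °C, and FUSE c-Myc DNA measured by q-PCR. Mean fold change ± S.E.M., n = 2.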

For series [6], the system named is FUBP1 protein in L3.6pl cells. The experiment in a line: Western blot, FUBP1 protein level. It counts as cell-based, human. To be noted: 24 h. In a few lines: (§2)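 L3.6pl cells (400,000 in 2 mL RPMI 1640, 10% FBS, 1% antibiotic–antimycotic) held overnight at 37 °C, 5% CO2, then treated 24 h with test compound or DMSO. Lysed in RIPA with protease and phosphatase inhibitors. Membranes blocked in 5% skim milk/PBST for 1 h, primary antibody overnight at 4 °C (c-Myc 1:1000, FUBP1 1:1000, p21 1:100, GAPDH 1:40,000), secondary 1 h, chemiluminescence on X-ray film. Repeated at least three times.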
A general note: Immunoblotting shows a protein as a band on a membrane.

Series [7] deals with c-Myc protein in L3.6pl cells. Kind of series: Western blot, c-Myc protein level. As to conditions: 24 h. It counts as cell-based, human. In a few lines:
as §2

Series [8] deals with native polyamine levels in L3.6pl cells. Kind of series: Intracellular polyamine quantitation by HPLC. Format: cell-based, human. To be noted: 60 μM, 24 h, vs vehicle (0.6% DMSO). In a few lines: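 Polyamines measured by HPLC. L3.6pl cells seeded at 100,000 cells/mL in RPMI 1640 with 250 μM aminoguanidine and held overnight at 37 °C, 5% CO2. Next day treated with test compound (60 μM) or 0.6% DMSO vehicle for 24 h at 37 °C, then intracellular native polyamines quantified.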

The target of series [9] is T2, GST-FUBP1 (KH3-KH4) binding to FUSE oligo (Oligo-KH4) (Homo sapiens, UniProt Q96AE4).
T2 sequence (Q96AE4 278-447 limits assumed): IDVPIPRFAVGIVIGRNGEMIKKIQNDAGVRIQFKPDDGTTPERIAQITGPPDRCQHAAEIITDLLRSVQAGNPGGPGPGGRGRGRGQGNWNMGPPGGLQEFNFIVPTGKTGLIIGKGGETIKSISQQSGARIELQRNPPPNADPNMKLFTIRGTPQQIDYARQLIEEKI
The experiment in a line: Gel shift assay. To be noted: 30 and 60 μM vs DMSO control. A general note: Mobility shift assays separate free from complexed probe on a gel.

Series [10] relates to p21 protein in L3.6pl cells. Kind of series: Western blot, p21 protein level. It counts as cell-based, human. To be noted: 24 h. A digest of the protocol:
as §2

Series [11] relates to polyamine import in L3.6pl cells. Kind of series: Radiolabeled spermidine. It counts as cell-based, human. As to conditions: for basal 3H-Spd uptake: 24 h treatment prior to 3H-Spd for 15 min; for 3H-Spd import in combination with DFMO vs DFMO-only: 72 h with DFMO + compound prior to 3H-Spd for 15 min. In a few lines:
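L3.6pl cells pretreated 24 h with test compound, then exposed to 3H-spermidine for 15 min. Radioactive counts normalised to lysate protein measured by BCA assay. Triplicate conditions; reported as pmol 3H-Spd/μg protein ± standard deviation.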

Series [12] concerns CHO-K1 cells. Kind of series: Cytotoxicity assay. Format: cell-based, Chinese hamster. As to conditions: CHO-K1, 384-well; maximum tolerated concentration (≥90% relative growth).
The subject of series [13] is CHO-K1 cells. The experiment in a line: 48 h growth inhibition by assay reagents. It counts as cell-based, Chinese hamster. As to conditions: read-out: 48 h CHO-K1 IC50; CHO-K1, 48 h.
The test system of series [14] is FUBP1. As to conditions: NMR study; cited from earlier work.
The test system of series [15] is L3.6pl pancreatic cancer cells. As to conditions: DFMO 8 mM, 48 h, cited from earlier work.

Take `N=C(N)NN` [AG, aminoguanidine]: the toxicity result in [1] and in series [2] was “not toxic” each time.
As to `COc1ccc(C(=O)Nc2ccc(N3CCN(c4cc(Cl)ccc4C)CC3)cc2C(=O)O)cc1` [Compound 9, 5-[4-(5-Chloro-2-methyl-phenyl)-piperazin-1-yl]-2-(4-methoxybenzoylamino)-benzoic Acid], the “c-Myc mRNA level” value in [3] is on record as “significantly decreased for c-Myc”. In addition, the “p21 mRNA level” value in [4] is reported as “increased for p21”. In series [5], the “FUSE c-Myc DNA pulled down with FUBP1 antibody” value is “reduced levels of c-Myc FUSE DNA”. In series [6], the FUBP1 protein levels result was “did not affect FUBP1 protein levels”. Also, the c-Myc protein expression entry in [7] is recorded as “reduced c-Myc protein expression”. For the same compound, in [8], the intracellular polyamine levels entry was “significantly lower polyamine levels”. In [9], the “FUBP1 (KH3-KH4)-FUSE DNA bound complex” value is listed as “dose-dependent decrease”. In series [10], the p21 protein expression entry was “increased p21 protein expression in a dose-dependent manner; also recorded: superior in terms of inducing p21”. Besides, in series [11], the “basal 3H-Spd uptake” value is “did not block the uptake of ^3H-Spd” and the “3H-Spd import in combination with DFMO vs DFMO-only” value is “did not significantly inhibit ^3H-Spd import”.
Regarding `CNCCCCNCCCCNCc1cc(CNCCCCNCCCCNC)cc(CNCCCCNCCCCNC)c1.Cl.Cl.Cl.Cl.Cl.Cl.Cl.Cl.Cl` [Compound 5], in series [11], the “basal 3H-Spd uptake” value was “blocked significant spermidine uptake” and the “3H-Spd import in combination with DFMO vs DFMO-only” value is “statistically significant reduction in ^3H-Spd import”.
As to `COc1ccccc1C(=O)Nc1ccc(N2CCN(Cc3ccccn3)CC2)cc1C(=O)O` [Compound 54, 2-(2-Methoxybenzamido)-5-(4-(pyridin-2-ylmethyl)piperazin-1-yl)benzoic Acid], the “Cytotoxicity MTC” value in series [12] is over 40 µM.
Take `NCCCCNCCCCNCc1c2ccccc2cc2ccccc12` [Ant44, N^1-(9-anthracenylmethyl)-homospermidine]: in series [13], the IC50 is 2000 nM.
For `Nc1ccccc1C(=O)O` [anthranilic acid], the “binding to FUBP1” value in series [14] is “very low affinity”.
`NCCC[C@](N)(C(=O)O)C(F)F` [DFMO, difluoromethylornithine]: in [15] (with rescuing spermidine 1 μM), the “relative growth (compared to an untreated control)” value is 103%. For the same compound, in series [15] (with spermidine 1 μM), the intracellular putrescine entry is reported as “no detectable intracellular putrescine”, the intracellular spermidine is 6.4 nmol/mg protein and the intracellular spermine was 17.4 nmol spermine/mg protein. Also, in series [15], the intracellular putrescine entry is given as “no detectable intracellular putrescine”, the intracellular spermidine is 2.1 nmol/mg protein, the intracellular spermine was 18.6 nmol spermine/mg protein and the “relative growth (compared to an untreated control)” value is reported as 64%.
Consider `COc1ccccc1C(=O)Nc1ccc(N2CCC(Oc3ccccc3)CC2)cc1C(=O)O` [Compound 63, 2-(2-Methoxybenzamido)-5-(4-phenoxypiperidin-1-yl)benzoic Acid], for which, in [7], the c-Myc protein expression entry was “reduced c-Myc”. The p21 protein expression entry in series [10] is recorded as “increased p21 protein levels”.
